In BindingDB's records for doi:10.1016/j.bmcl.2009.08.072 (Glaxosmithkline, 2010) one finds IC50 data, which are given here for one compound.

Usually pIC50 stands for the negative decadic logarithm of the IC50, by convention in mol/L.

pIC50: −log10 of the molar value.

For test [1], the target named is T1, Presenilin-1 (Homo sapiens, UniProt P49768). Briefly: Inhibition of gamma-secretase in human SHSY5Y cells expressing human recombinant APP assessed as amyloid beta42 formation by ELISA. The method, boiled down: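 SH-SY5Y cells overexpressing human APP Swedish variant were incubated with compound for 48 h. Secreted Aβ42 and Aβ40 were measured by immunoassay (MSD electrochemiluminescence or AlphaLISA).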
Background: An ELISA detects its analyte on a solid surface through an enzyme-linked reagent.

Test [2] concerns the target T1, Presenilin-1. Briefly: Inhibition of gamma-secretase in human SHSY5Y cells expressing human recombinant APP assessed as amyloid beta40 formation by ELISA. The method, boiled down: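 SH-SY5Y cells overexpressing human APP Swedish variant exposed to compound for 48 h; Aβ40 (and Aβ42) in the cell medium quantified by ELISA, either Meso Scale Discovery or AlphaLISA format. Compounds also cross-screened for inhibition of Notch processing.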

Take `CC(C)[C@H](O)C(=O)N[C@@H](C)C(=O)NC1C(=O)N(C)CCc2ccccc21` (stereo partly drawn) [(2S)-2-hydroxy-3-methyl-N-[(1S)-1-{[(1S)-3-methyl-2-oxo-2,3,4,5-tetrahydro-1H-3-benzazepin-1-yl]carbamoyl}ethyl]butanamide]: the pIC50 at Presenilin-1 [1] and on Presenilin-1 [2] was 7.40 throughout.
